Where two headings read alike, the source gives them in different places.
Experiments:
chicken fetal liver = assay: TBARs level; format: in vivo; settings: higher dose (0.5 mM: 450–500 μg/kg)
MCF-7 cells [1] = settings: at 0.001–1 μM when tested from 0.001 to 50 μM; cited from earlier work
S. typhimurium TA100 = assay: Ames test, strain TA100; format: cell-based, Salmonella typhimurium
S. typhimurium TA98 = assay: Ames test, strain TA98; format: cell-based, Salmonella typhimurium
chicken embryo = assay: Chicken embryonic assay; format: in vivo; settings: egg injection, day 18
[2] = system: S. typhimurium tester strains (TA98, TA100, and TA102); assay: Ames test, overall over three strains; format: cell-based, Salmonella typhimurium; settings: 5 × 10^–5 to 50 pmol/plate, with or without S9
S. typhimurium = settings: at 12.1 to 147.8 nmol/plate; cited from earlier work
MCF-7 cells [3] = assay: MCF-7 cell proliferation assay; format: cell-based, human
Summary of the method: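 MCF-7 cells exposed to test compound or E2 at six concentrations from 10–12 to 10–7 M in EA-free medium. Proliferation read as MTT product absorbance at 570 nm. Three independent trials, each in triplicate. % RME2 = 100 × (OD test − OD VC)/(max OD E2 − OD VC). EC50 from curve fitting. EEF = EC50 of E2/EC50 of sample. One-way ANOVA with Dunnett's test versus E2 at each concentration.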

[4] = TA102 +S9, 5 × 10^–2 pmol/plate
[5] = TA102 +S9, 5 × 10^–3 pmol/plate
[6] = TA102 +S9, 5 × 10^–4 pmol/plate
[7] = TA102 +S9, 5 × 10^–5 pmol/plate
[8] = TA102 -S9, 5 × 10^–3 pmol/plate
[9] = TA102 -S9, 5 × 10^–4 pmol/plate
[10] = TA102 -S9, 5 × 10^–5 pmol/plate
[11] = TA100 +S9, 5 × 10^–2 pmol/plate
[12] = TA100 +S9, 5 × 10^–3 pmol/plate
[13] = TA100 +S9, 5 × 10^–4 pmol/plate
[14] = TA100 +S9, 5 × 10^–5 pmol/plate
[15] = TA100 -S9, 5 × 10^–2 pmol/plate
[16] = TA100 -S9, 5 × 10^–3 pmol/plate
[17] = TA100 -S9, 5 × 10^–4 pmol/plate
[18] = TA100 -S9, 5 × 10^–5 pmol/plate
[19] = higher dose (0.5 mM: 450–500 μg/kg; E2 0.1 mM: 91 μg/kg)
[20] = lower dose (0.05 mM: 45–50 μg/kg; E2 0.01 mM: 9.1 μg/kg)

Compound: O=c1c(O)c(-c2ccc(O)c(O)c2)oc2cc(O)cc(O)c12 [quercetin]
- TBARs value (chicken fetal liver): 62.48 nmol/g
- MI (S. typhimurium TA102; TA102 +S9, 0.5 pmol/plate): 1.1
- number of revertants/plate (M ± SD) (S. typhimurium TA102; TA102 +S9, 0.5 pmol/plate): 326 ± 19 revertants/plate
- MI (S. typhimurium TA102; TA102 +S9, 5 pmol/plate): 0.9
- number of revertants/plate (M ± SD) (S. typhimurium TA102; TA102 +S9, 5 pmol/plate): 279 ± 21 revertants/plate
- MI (S. typhimurium TA102; TA102 +S9, 50 pmol/plate): 1.0
- number of revertants/plate (M ± SD) (S. typhimurium TA102; TA102 +S9, 50 pmol/plate): 310 ± 31 revertants/plate
- MI (S. typhimurium TA102; [4]): 1.1
- number of revertants/plate (M ± SD) (S. typhimurium TA102; [4]): 337 ± 7 revertants/plate
- MI (S. typhimurium TA102; [5]): 1.2
- number of revertants/plate (M ± SD) (S. typhimurium TA102; [5]): 369 ± 13 revertants/plate
- MI (S. typhimurium TA102; [6]): 1.0
- number of revertants/plate (M ± SD) (S. typhimurium TA102; [6]): 312 ± 16 revertants/plate
- MI (S. typhimurium TA102; [7]): 0.9
- number of revertants/plate (M ± SD) (S. typhimurium TA102; [7]): 291 ± 11 revertants/plate
- MI (S. typhimurium TA102; TA102 -S9, 0.5 pmol/plate): 1.0
- number of revertants/plate (M ± SD) (S. typhimurium TA102; TA102 -S9, 0.5 pmol/plate): 267 ± 23 revertants/plate
- MI (S. typhimurium TA102; TA102 -S9, 5 pmol/plate): 1.2
- number of revertants/plate (M ± SD) (S. typhimurium TA102; TA102 -S9, 5 pmol/plate): 312 ± 13 revertants/plate
- MI (S. typhimurium TA102; TA102 -S9, 50 pmol/plate): 1.4
- number of revertants/plate (M ± SD) (S. typhimurium TA102; TA102 -S9, 50 pmol/plate): 347 ± 10 revertants/plate
- MI (S. typhimurium TA102; [8]): 1.3
- number of revertants/plate (M ± SD) (S. typhimurium TA102; [8]): 325 ± 10 revertants/plate
- MI (S. typhimurium TA102; [9]): 1.2
- number of revertants/plate (M ± SD) (S. typhimurium TA102; [9]): 301 ± 16 revertants/plate
- MI (S. typhimurium TA102; [10]): 1.1
- number of revertants/plate (M ± SD) (S. typhimurium TA102; [10]): 284 ± 15 revertants/plate
- cell proliferation in the MCF-7 cells (MCF-7 cells [1]): < 120%
- MI (S. typhimurium TA100; TA100 +S9, 0.5 pmol/plate): 1.2
- number of revertants/plate (M ± SD) (S. typhimurium TA100; TA100 +S9, 0.5 pmol/plate): 398 ± 8 revertants/plate
- MI (S. typhimurium TA100; TA100 +S9, 5 pmol/plate): 1.2
- number of revertants/plate (M ± SD) (S. typhimurium TA100; TA100 +S9, 5 pmol/plate): 386 ± 12 revertants/plate
- MI (S. typhimurium TA100; TA100 +S9, 50 pmol/plate): 1.1
- number of revertants/plate (M ± SD) (S. typhimurium TA100; TA100 +S9, 50 pmol/plate): 369 ± 12 revertants/plate
- MI (S. typhimurium TA100; [11]): 1.1
- number of revertants/plate (M ± SD) (S. typhimurium TA100; [11]): 366 ± 14 revertants/plate
- MI (S. typhimurium TA100; [12]): 1.1
- number of revertants/plate (M ± SD) (S. typhimurium TA100; [12]): 367 ± 5 revertants/plate
- MI (S. typhimurium TA100; [13]): 1.1
- number of revertants/plate (M ± SD) (S. typhimurium TA100; [13]): 349 ± 8 revertants/plate
- MI (S. typhimurium TA100; [14]): 1.1
- number of revertants/plate (M ± SD) (S. typhimurium TA100; [14]): 358 ± 14 revertants/plate
- MI (S. typhimurium TA100; TA100 -S9, 0.5 pmol/plate): 1.0
- number of revertants/plate (M ± SD) (S. typhimurium TA100; TA100 -S9, 0.5 pmol/plate): 105 ± 11 revertants/plate
- MI (S. typhimurium TA100; TA100 -S9, 5 pmol/plate): 1.0
- number of revertants/plate (M ± SD) (S. typhimurium TA100; TA100 -S9, 5 pmol/plate): 104 ± 8 revertants/plate
- MI (S. typhimurium TA100; TA100 -S9, 50 pmol/plate): 0.9
- number of revertants/plate (M ± SD) (S. typhimurium TA100; TA100 -S9, 50 pmol/plate): 88 ± 8 revertants/plate
- MI (S. typhimurium TA100; [15]): 1.1
- number of revertants/plate (M ± SD) (S. typhimurium TA100; [15]): 113 ± 6 revertants/plate
- MI (S. typhimurium TA100; [16]): 1.0
- number of revertants/plate (M ± SD) (S. typhimurium TA100; [16]): 103 ± 7 revertants/plate
- MI (S. typhimurium TA100; [17]): 1.0
- number of revertants/plate (M ± SD) (S. typhimurium TA100; [17]): 98 ± 7 revertants/plate
- MI (S. typhimurium TA100; [18]): 1.0
- number of revertants/plate (M ± SD) (S. typhimurium TA100; [18]): 97 ± 4 revertants/plate
- MI (S. typhimurium TA98; TA98 +S9, 0.5 pmol/plate): 1.1
- number of revertants/plate (M ± SD) (S. typhimurium TA98; TA98 +S9, 0.5 pmol/plate): 25 ± 13 revertants/plate
- MI (S. typhimurium TA98; TA98 +S9, 5 pmol/plate): 0.8
- number of revertants/plate (M ± SD) (S. typhimurium TA98; TA98 +S9, 5 pmol/plate): 19 ± 10 revertants/plate
- MI (S. typhimurium TA98; TA98 +S9, 50 pmol/plate): 0.8
- number of revertants/plate (M ± SD) (S. typhimurium TA98; TA98 +S9, 50 pmol/plate): 18 ± 13 revertants/plate
- MI (S. typhimurium TA98; TA98 +S9, 5 × 10^–2 pmol/plate): 1.0
- number of revertants/plate (M ± SD) (S. typhimurium TA98; TA98 +S9, 5 × 10^–2 pmol/plate): 23 ± 17 revertants/plate
- MI (S. typhimurium TA98; TA98 +S9, 5 × 10^–3 pmol/plate): 1.2
- number of revertants/plate (M ± SD) (S. typhimurium TA98; TA98 +S9, 5 × 10^–3 pmol/plate): 27 ± 16 revertants/plate
- MI (S. typhimurium TA98; TA98 +S9, 5 × 10^–4 pmol/plate): 0.8
- number of revertants/plate (M ± SD) (S. typhimurium TA98; TA98 +S9, 5 × 10^–4 pmol/plate): 18 ± 13 revertants/plate
- MI (S. typhimurium TA98; TA98 +S9, 5 × 10^–5 pmol/plate): 0.7
- number of revertants/plate (M ± SD) (S. typhimurium TA98; TA98 +S9, 5 × 10^–5 pmol/plate): 17 ± 8 revertants/plate
- MI (S. typhimurium TA98; TA98 -S9, 0.5 pmol/plate): 1.3
- number of revertants/plate (M ± SD) (S. typhimurium TA98; TA98 -S9, 0.5 pmol/plate): 28 ± 1 revertants/plate
- MI (S. typhimurium TA98; TA98 -S9, 5 pmol/plate): 1.2
- number of revertants/plate (M ± SD) (S. typhimurium TA98; TA98 -S9, 5 pmol/plate): 27 ± 11 revertants/plate
- MI (S. typhimurium TA98; TA98 -S9, 50 pmol/plate): 1.3
- number of revertants/plate (M ± SD) (S. typhimurium TA98; TA98 -S9, 50 pmol/plate): 30 ± 2 revertants/plate
- MI (S. typhimurium TA98; TA98 -S9, 5 × 10^–2 pmol/plate): 0.8
- number of revertants/plate (M ± SD) (S. typhimurium TA98; TA98 -S9, 5 × 10^–2 pmol/plate): 19 ± 6 revertants/plate
- MI (S. typhimurium TA98; TA98 -S9, 5 × 10^–3 pmol/plate): 1.4
- number of revertants/plate (M ± SD) (S. typhimurium TA98; TA98 -S9, 5 × 10^–3 pmol/plate): 31 ± 6 revertants/plate
- MI (S. typhimurium TA98; TA98 -S9, 5 × 10^–4 pmol/plate): 1.2
- number of revertants/plate (M ± SD) (S. typhimurium TA98; TA98 -S9, 5 × 10^–4 pmol/plate): 27 ± 3 revertants/plate
- MI (S. typhimurium TA98; TA98 -S9, 5 × 10^–5 pmol/plate): 1.1
- number of revertants/plate (M ± SD) (S. typhimurium TA98; TA98 -S9, 5 × 10^–5 pmol/plate): 25 ± 2 revertants/plate
- LSI (liver somatic index) (chicken embryo; [19]): 1.85 ± 0.21%
- REEW (ratio of embryo to egg weight) (chicken embryo; [19]): 0.43 ± 0.057
- mortality rate (chicken embryo; [19]): 12.5%
- number of dead chicken embryo (chicken embryo; [19]): 1
- weights: embryo (chicken embryo; [19]): 24.06 ± 2.35 g
- weights: heart (chicken embryo; [19]): 0.21 ± 0.05 g
- weights: liver (chicken embryo; [19]): 0.44 ± 0.01 g
- LSI (liver somatic index) (chicken embryo; [20]): 2.52 ± 0.34%
- REEW (ratio of embryo to egg weight) (chicken embryo; [20]): 0.41 ± 0.035
- malformation rate (chicken embryo; [20]): 0.0%
- mortality rate (chicken embryo; [20]): 25.0%
- number of dead chicken embryo (chicken embryo; [20]): 2
- number of malformation chicken embryo (chicken embryo; [20]): 0
- weights: embryo (chicken embryo; [20]): 22.11 ± 2.26 g
- weights: heart (chicken embryo; [20]): 0.20 ± 0.02 g
- weights: liver (chicken embryo; [20]): 0.56 ± 0.13 g
- Ames test outcome (signs of mutagenicity) [2]: signs of mutagenicity
- mutagenicity in TA98, TA100, and TA102 (S. typhimurium): showed mutagenicity
- % RME2, no detectable EA (MCF-7 cells [3]; all test concentrations except 10^–11 M, VC + 3 SD = 18%): < 18%
- max % RME2 (MCF-7 cells [3]; highest % RME2 (relative maximum % E2) in test range 10^–12–10^–7 M): 22%
